Reference: paper PMC4235313 (Chemistry (Weinheim an Der Bergstrasse, Germany), 2013)

Molecular target: T1, S. aureus PBP2 (Staphylococcus aureus, UniProt Q9R744)
T1 sequence (Q9R744 1-727): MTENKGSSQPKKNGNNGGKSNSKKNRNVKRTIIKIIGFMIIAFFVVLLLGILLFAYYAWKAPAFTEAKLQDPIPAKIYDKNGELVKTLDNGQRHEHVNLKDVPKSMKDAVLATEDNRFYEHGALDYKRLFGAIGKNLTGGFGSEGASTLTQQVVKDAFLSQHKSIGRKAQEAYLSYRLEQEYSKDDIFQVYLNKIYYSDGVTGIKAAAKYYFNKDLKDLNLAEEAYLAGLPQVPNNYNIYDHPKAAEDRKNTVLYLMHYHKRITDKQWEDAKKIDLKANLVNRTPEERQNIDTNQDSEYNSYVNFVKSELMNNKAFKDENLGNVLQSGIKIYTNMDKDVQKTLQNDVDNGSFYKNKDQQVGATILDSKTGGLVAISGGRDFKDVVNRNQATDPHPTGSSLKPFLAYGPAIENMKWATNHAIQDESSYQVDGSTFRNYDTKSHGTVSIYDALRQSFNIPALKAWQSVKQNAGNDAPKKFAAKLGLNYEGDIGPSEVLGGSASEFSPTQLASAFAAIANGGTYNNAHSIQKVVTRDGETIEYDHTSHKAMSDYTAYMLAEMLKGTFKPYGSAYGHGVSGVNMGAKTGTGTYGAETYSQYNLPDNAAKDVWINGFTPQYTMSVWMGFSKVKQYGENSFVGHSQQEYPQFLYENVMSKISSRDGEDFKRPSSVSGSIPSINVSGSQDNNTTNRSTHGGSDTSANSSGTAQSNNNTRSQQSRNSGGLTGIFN
Format: biochemical, Staphylococcus aureus RN4220
Details: for suppression of the peptidoglycan polymerization (in words): susceptible (normal lipid II analogue) and resistant (depsi-lipid II analogue) models of the PBP2 reaction, Figure 6
How it was run: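 N-terminal His6 S. aureus PBP2 (gene from RN4220 genomic DNA), expressed in E. coli BL21(DE3)pLysS, Ni-NTA and gel-filtration purified; 30 μg/mL in 50 mM HEPES pH 7.0, 18 mM MnCl2, 10% DMSO. Test compound series started with 4 μM [14C]-C35-lipid II or [14C]-C35-depsi-lipid II analogue, 30 °C, 4 min; SDS stop; cellulose TLC; phosphorimaging of polymerised product.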

CN[C@H](CC(C)C)C(=O)N[C@H]1C(=O)N[C@@H](CC(N)=O)C(=O)N[C@H]2C(=O)N[C@H]3C(=O)N[C@H](C(=O)N[C@H](C(=O)O)c4cc(O)cc(O)c4-c4cc3ccc4O)[C@H](O)c3ccc(c(Cl)c3)Oc3cc2cc(c3O[C@@H]2O[C@H](CO)[C@@H](O)[C@H](O)[C@H]2O[C@H]2C[C@](C)(N)[C@H](O)[C@H](C)O2)Oc2ccc(cc2Cl)[C@H]1O [vancomycin]
IC50: 1520 nM
suppression of the peptidoglycan polymerization (in words): suppressed the peptidoglycan polymerization only when normal lipid II analogue was used

moenomycin
suppression of the peptidoglycan polymerization (in words): suppressed the peptidoglycan polymerization regardless of the use of normal or depsi-lipid II analogues
